From ChEMBL document CHEMBL5303300, “EUbOPEN Chemogenomics Library - Multiplex” (2023)
Values joined by “and” are separate entries in the source; they are usually repeats but may differ in a detail not shown here. Equal values may be shown once.

Tested on: U2OS
Test: Multiplex assay against U2OS
Assay type: toxicity, cell-based
Settings: human, number of replicates 2
Outline: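 Compound was added to live cells that had been stained at seeding with Hoechst33342, BioTracker Green Microtubule Cytoskeleton Dye, MitoTracker Red and Annexin V Alexa Fluor 680, and imaging followed on a CQ1 microscope at 37°C and 5% CO2. CellPathfinder machine-learning gating divided cells into Hoechst high-intensity objects or normal cells, normal cells into healthy, pyknosed or fragmented nuclei, and pyknosed cells into mitotic or apoptotic. Tubulin, mitochondrial-mass and membrane-permeability phenotypes are per cents of healthy-nucleus cells.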

[1] = 12 h, 1 µM, compound concentration 1 uM
[2] = 12 h, 10 µM, compound concentration 10 uM
[3] = 24 h, 1 µM, compound concentration 1 uM
[4] = 24 h, 10 µM, compound concentration 10 uM
[5] = 48 h, 1 µM, compound concentration 1 uM
[6] = 48 h, 10 µM, compound concentration 10 uM

Structure (SMILES): CN(C)[C@H]1CC[C@H](Nc2ncc3ncnc(Nc4ccc(F)c(Cl)c4)c3n2)CC1
- Population Fragmented Nuclei (%) [1]: 46% and 17%
- Population Healthy Nuclei (%) [1]: 42% and 68%
- Population Hoechst High Intensity Objects (%) [1]: 0%
- Population Membrane Permeable-Phenotype (%) [1]: 4% and 1%
- Population Mitochondria Different-Phenotype (%) [1]: 4% and 1%
- Population Mitotic Cells (%) [1]: 100% and 64%
- Population Normal (%) [1]: 100% and 99%
- Population Pyknosed Nuclei (%) [1]: 10% and 14%
- Population Tubulin-Different-Phenotype (%) [1]: 76% and 89%
- Population Apoptotic (%) [2]: 6% and 13%
- Population Fragmented Nuclei (%) [2]: 38% and 27%
- Population Healthy Nuclei (%) [2]: 36%
- Population Hoechst High Intensity Objects (%) [2]: 9% and 11%
- Population Membrane Permeable-Phenotype (%) [2]: 7% and 2%
- Population Mitochondria Different-Phenotype (%) [2]: 6% and 1%
- Population Mitotic Cells (%) [2]: 93% and 86%
- Population Normal (%) [2]: 90% and 88%
- Population Pyknosed Nuclei (%) [2]: 25% and 35%
- Population Tubulin-Different-Phenotype (%) [2]: 50% and 81%
- Total Cell Count [2]: 197 and 472
- Population Apoptotic (%) [3]: 16% and 47%
- Population Healthy Nuclei (%) [3]: 43% and 76%
- Population Hoechst High Intensity Objects (%) [3]: 0%
- Population Membrane Permeable-Phenotype (%) [3]: 0% and 3%
- Population Mitochondria Different-Phenotype (%) [3]: 0% and 1%
- Population Mitotic Cells (%) [3]: 83% and 52%
- Population Normal (%) [3]: 100% and 99%
- Population Pyknosed Nuclei (%) [3]: 9% and 11%
- Population Tubulin-Different-Phenotype (%) [3]: 75% and 92%
- Population Apoptotic (%) [4]: 17% and 10%
- Population Fragmented Nuclei (%) [4]: 40% and 25%
- Population Healthy Nuclei (%) [4]: 33% and 40%
- Population Hoechst High Intensity Objects (%) [4]: 14% and 9%
- Population Membrane Permeable-Phenotype (%) [4]: 8% and 2%
- Population Mitochondria Different-Phenotype (%) [4]: 2% and 0%
- Population Mitotic Cells (%) [4]: 82% and 89%
- Population Normal (%) [4]: 85% and 90%
- Population Pyknosed Nuclei (%) [4]: 26% and 33%
- Population Tubulin-Different-Phenotype (%) [4]: 61% and 82%
- Population Apoptotic (%) [5]: 75% and 60%
- Population Healthy Nuclei (%) [5]: 39% and 76%
- Population Hoechst High Intensity Objects (%) [5]: 0%
- Population Membrane Permeable-Phenotype (%) [5]: 3% and 1%
- Population Mitochondria Different-Phenotype (%) [5]: 0% and 1%
- Population Mitotic Cells (%) [5]: 25% and 39%
- Population Normal (%) [5]: 100% and 99%
- Population Pyknosed Nuclei (%) [5]: 5% and 8%
- Population Tubulin-Different-Phenotype (%) [5]: 71% and 89%
- Population Apoptotic (%) [6]: 18% and 14%
- Population Fragmented Nuclei (%) [6]: 36% and 26%
- Population Healthy Nuclei (%) [6]: 38% and 47%
- Population Hoechst High Intensity Objects (%) [6]: 13% and 10%
- Population Membrane Permeable-Phenotype (%) [6]: 9% and 1%
- Population Mitochondria Different-Phenotype (%) [6]: 4% and 0%
- Population Mitotic Cells (%) [6]: 81% and 85%
- Population Normal (%) [6]: 86% and 89%
- Population Pyknosed Nuclei (%) [6]: 25%
- Population Tubulin-Different-Phenotype (%) [6]: 53% and 79%

Structure (SMILES): CN[C@@H]1CC[C@@H](c2ccc(Cl)c(Cl)c2)c2ccccc21.Cl
- Population Apoptotic (%) [1]: 66% and 62%
- Population Fragmented Nuclei (%) [1]: 4% and 9%
- Population Healthy Nuclei (%) [1]: 82% and 78%
- Population Hoechst High Intensity Objects (%) [1]: 0%
- Population Membrane Permeable-Phenotype (%) [1]: 4% and 9%
- Population Mitotic Cells (%) [1]: 33% and 37%
- Population Normal (%) [1]: 100%
- Population Pyknosed Nuclei (%) [1]: 13% and 12%
- Population Tubulin-Different-Phenotype (%) [1]: 52% and 43%
- Population Apoptotic (%) [2]: 83% and 60%
- Population Healthy Nuclei (%) [2]: 33% and 57%
- Population Hoechst High Intensity Objects (%) [2]: 0%
- Population Membrane Permeable-Phenotype (%) [2]: 30%
- Population Mitochondria Different-Phenotype (%) [2]: 53% and 50%
- Population Mitotic Cells (%) [2]: 16% and 40%
- Population Normal (%) [2]: 100%
- Population Pyknosed Nuclei (%) [2]: 30% and 32%
- Population Tubulin-Different-Phenotype (%) [2]: 84% and 73%
- Population Apoptotic (%) [3]: 60% and 71%
- Population Fragmented Nuclei (%) [3]: 1% and 7%
- Population Healthy Nuclei (%) [3]: 84% and 81%
- Population Hoechst High Intensity Objects (%) [3]: 0%
- Population Membrane Permeable-Phenotype (%) [3]: 2% and 1%
- Population Mitochondria Different-Phenotype (%) [3]: 6% and 1%
- Population Mitotic Cells (%) [3]: 39% and 28%
- Population Normal (%) [3]: 100%
- Population Pyknosed Nuclei (%) [3]: 14% and 10%
- Population Tubulin-Different-Phenotype (%) [3]: 63% and 33%
- Population Apoptotic (%) [4]: 90% and 75%
- Population Hoechst High Intensity Objects (%) [4]: 0%
- Population Membrane Permeable-Phenotype (%) [4]: 42% and 33%
- Population Mitochondria Different-Phenotype (%) [4]: 100% and 63%
- Population Mitotic Cells (%) [4]: 10% and 25%
- Population Normal (%) [4]: 100%
- Population Pyknosed Nuclei (%) [4]: 50% and 35%
- Population Tubulin-Different-Phenotype (%) [4]: 100% and 75%
- Population Apoptotic (%) [5]: 85% and 52%
- Population Fragmented Nuclei (%) [5]: 2%
- Population Healthy Nuclei (%) [5]: 85% and 76%
- Population Hoechst High Intensity Objects (%) [5]: 0%
- Population Membrane Permeable-Phenotype (%) [5]: 1%
- Population Mitochondria Different-Phenotype (%) [5]: 3% and 1%
- Population Normal (%) [5]: 99% and 100%
- Population Pyknosed Nuclei (%) [5]: 11% and 20%
- Population Tubulin-Different-Phenotype (%) [5]: 72% and 37%
- Population Apoptotic (%) [6]: 88% and 79%
- Population Fragmented Nuclei (%) [6]: 31% and 16%
- Population Hoechst High Intensity Objects (%) [6]: 0%
- Population Membrane Permeable-Phenotype (%) [6]: 40% and 45%
- Population Mitochondria Different-Phenotype (%) [6]: 60% and 65%
- Population Mitotic Cells (%) [6]: 11% and 20%
- Population Normal (%) [6]: 100%
- Population Pyknosed Nuclei (%) [6]: 57% and 37%
- Population Tubulin-Different-Phenotype (%) [6]: 100% and 74%
